Reference: ChEMBL document CHEMBL1123508, “Relationship between lipophilic character and urinary excretion of nitroimidazoles and nitrothiazoles in rats” (J Med Chem, 1986)

Experiments:
[1] = (§1) The amount of the unchanged form of compound detected in the urine samples collected at 0-18 hr after the treatment by HPLC technique; type: ADME, organism-based; details: rat, read-out: Amount excreted
Procedure, shortened: (§2)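 Female Sprague-Dawley rats (200 ± 20 g) on chow diet, three per compound, dosed ip in Me2SO (50 μmol mL⁻¹ kg⁻¹). Urine pooled over 0-18 h. One mL urine was spiked with internal standard and extracted, the residue was taken up in 200 μL methanol, and 10-20 μL was injected for HPLC of the unchanged drug. Values expressed as log (percent × 10) of dose.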

[2] = The amount of unchanged compound in urine collected at 0-72 h after treatment; details: rat
[3] = The amount of unchanged compound in urine collected at 0-36 hr after treatment; details: rat
[4] = octanol/water
[5] = Partition coefficient (logP); details: octanol/water
Rattus norvegicus [6] = test: The total 36 hr urinary excretion of unchanged compound reported as log (percent X 10) of the administered dose; details: in vivo
[7] = The amount of unchanged compound detected in urine collected at 0-18 hr after treatment; details: rat
Rattus norvegicus [8] = test: The total 18 hr urinary excretion of unchanged compound reported as log (percent X 10) of the administered dose; details: in vivo
Rattus norvegicus [9] = test: The total 18 hr urinary excretion of the unchanged form of compound in urine was reported as log (percent X 10) of the administered dose by HPLC technique; type: ADME, organism-based; details: in vivo; procedure, shortened: as §2
Rattus norvegicus [10] = test: The total 72 hr urinary excretion of unchanged compound reported as log (percent X 10) of the administered dose; details: in vivo
[11] = The amount of unchanged compound in urine collected at 0-54 hr after treatment; details: rat
Rattus norvegicus [12] = test: The total 54 h urinary excretion of unchanged compound reported as log (percent X 10) of the administered dose; details: in vivo
in vivo = details: rat, urine
Rattus norvegicus [13] = organism: Rattus norvegicus; details: in vivo, 18 h
Rattus norvegicus [14] = organism: Rattus norvegicus; test: as §1; type: functional; procedure, shortened: as §2
[15] = The octanol/water partition coefficient was determined; type: physicochemical; details: read-out: Log K
Procedure, shortened: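 Classical shake-flask octanol/water partitioning with 1 M ammonium chloride buffer, pH 9.0, as the aqueous phase. For one compound the aqueous phase was 0.14 M sodium acetate-barbital buffer, pH 3.6. Concentrations in the octanol and/or aqueous layer were read by UV spectrophotometry.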

SMILES | dose excreted [1] | dose excreted [2] | dose excreted [3] | Log k' [4] | logP [5] | Log BR (Rattus norvegicus [6]) | dose excreted [7] | Log BR (Rattus norvegicus [8]) | log(10 × % of dose excreted unchanged in urine) (Rattus norvegicus [9]) | Log BR (Rattus norvegicus [10]) | dose excreted [11] | Log BR (Rattus norvegicus [12]) | dose excreted (in vivo) | Log BR (Rattus norvegicus [13]) | logP [15] | Amount excreted (Rattus norvegicus [14])
CCS(=O)(=O)CCn1c([N+](=O)[O-])cnc1C [TINIDAZOLE] | 27.3% | 66.3% | 66.3% | -0.125 | -0.36 | 2.822 | 29.4% | 2.468 | 2.436 | 2.822 | 66.3% | 2.822 |  |  |  | 
Cc1ncc([N+](=O)[O-])n1CC(=O)Nc1ncccn1 | 35.4% | 42.1% | 38.9% | -0.115 | -0.3 | 2.59 | 37.1% | 2.569 | 2.549 | 2.701 | 42.1% | 2.701 |  |  |  | 
O=[N+]([O-])c1c[nH]cn1 |  | 46.1% | 39.9% | 0 |  | 2.601 | 33.8% | 2.529 |  | 2.664 | 46.1% | 2.664 |  |  |  | 
O=[N+]([O-])c1cncn1CCN1CCOCC1 [NIMORAZOLE] |  | 52.4% | 52.4% | 0.188 |  | 2.719 | 43.6% | 2.639 |  | 2.719 | 52.4% | 2.719 |  |  |  | 
O=C1NCCN1c1ncc([N+](=O)[O-])s1 [NIRIDAZOLE] |  | 7.3% | 7.3% | 0.363 | 0.92 | 1.861 | 4.6% | 1.663 |  | 1.861 | 7.3% | 1.861 |  |  |  | 
Cc1ncc([N+](=O)[O-])n1CC(O)Cn1c([N+](=O)[O-])cnc1C |  | 22.8% | 22.8% | 0.199 | 0.31 | 2.358 | 18.2% | 2.26 |  | 2.358 | 22.8% | 2.358 | 15.7% | 2.196 |  | 
Cn1c([N+](=O)[O-])cnc1/C=C/c1ccnc(N)n1 [AZANIDAZOLE] | 11.3% | 16% | 16% | 0.423 | 0.85 | 2.202 | 13.8% | 2.142 | 2.054 | 2.202 | 16% | 2.202 |  |  |  | 
O=[N+]([O-])c1cnc(/C=C/c2ccc3c(c2)OCO3)n1CCO |  | 3.4% | 3.4% | 0.659 | 2.03 | 1.529 |  | 1.529 |  | 1.529 | 3.4% | 1.529 |  |  |  | 
Cn1c([N+](=O)[O-])cnc1/C=C(\Oc1ccccc1)C(=O)O |  | 21.7% | 19% | -0.199 | -1 | 2.28 | 2.5% | 1.4 |  | 2.337 | 21.7% | 2.337 |  |  |  | 
CN1CCN(Cc2ncc([N+](=O)[O-])n2C)CC1 |  | 45.5% | 45.5% | 0.014 | -0.33 | 2.658 | 41.7% | 2.62 |  | 2.658 | 45.5% | 2.658 |  |  |  | 
COC(=S)NCCn1c([N+](=O)[O-])cnc1C [CARNIDAZOLE] | 6.5% | 23.1% | 21.5% | 0.465 | 0.9 | 2.33 | 6.7% | 1.826 | 1.819 | 2.364 | 23.1% | 2.364 |  |  |  | 
CCN(CC)CCOCCn1c([N+](=O)[O-])cnc1C |  | 28.5% | 28.5% | 0.021 | -0.38 | 2.455 | 23.4% | 2.369 |  | 2.455 | 28.5% | 2.455 |  |  |  | 
CCC(CC)C(O)Cn1c([N+](=O)[O-])cnc1C (centres undefined) |  | 51.7% | 51.7% | 0.058 | -0.08 | 2.713 | 36.4% | 2.561 |  | 2.713 | 51.7% | 2.713 |  |  |  | 
Nc1ncc(S(=O)(=O)c2ccc([N+](=O)[O-])cc2)s1 |  | 64.7% | 64.7% | -0.049 | -0.43 | 2.811 | 48.6% | 2.687 |  | 2.811 | 64.7% | 2.811 |  |  |  | 
Cc1ncc([N+](=O)[O-])n1CC(=O)N1CCN(C(=O)Cn2c([N+](=O)[O-])cnc2C)CC1 |  | 18.6% | 18.6% | 0.028 |  | 2.27 | 14.3% | 2.155 |  | 2.27 | 18.6% | 2.27 |  |  |  | 

Now from value to compound, other results behind:

dose excreted [1] | dose excreted [2] | dose excreted [3] | Log k' [4] | logP [5] | Log BR (Rattus norvegicus [6]) | dose excreted [7] | Log BR (Rattus norvegicus [8]) | log(10 × % of dose excreted unchanged in urine) (Rattus norvegicus [9]) | Log BR (Rattus norvegicus [10]) | dose excreted [11] | Log BR (Rattus norvegicus [12]) | dose excreted (in vivo) | Log BR (Rattus norvegicus [13]) | logP [15] | SMILES | Amount excreted (Rattus norvegicus [14])
 | 12.9% | 12.9% | 0.455 | 1 | 2.113 | 4.1% | 1.613 |  | 2.113 | 12.9% | 2.113 |  |  |  | Cn1c([N+](=O)[O-])cnc1C1CC1 | 
10.4% | 29.9% | 29.9% | -0.067 | -0.69 | 2.477 | 10.6% | 2.025 | 2.023 | 2.477 | 29.9% | 2.477 |  |  |  | Cn1c([N+](=O)[O-])cnc1C=O | 
11.7% | 42.1% | 29.6% |  |  | 2.471 | 13.2% | 2.121 | 2.068 | 2.625 | 36.9% | 2.567 |  |  |  | Cc1ncc([N+](=O)[O-])n1CC(O)CCl (centres undefined) [ORNIDAZOLE] | 
 | 28% | 27.9% | -0.097 | -0.35 | 2.446 | 25.2% | 2.401 | 2.394 | 2.448 | 28% | 2.448 |  |  |  | Cc1ncc([N+](=O)[O-])n1CCS(C)(=O)=O | 24.8%
25% | 49.2% | 49.2% | -0.067 | -0.1 | 2.692 | 30.5% | 2.484 | 2.407 | 2.692 | 49.2% | 2.692 |  |  |  | Cc1ncc([N+](=O)[O-])n1CCO [METRONIDAZOLE] | 
2.5% | 9.1% | 9.1% | 0.45 | 1.06 | 1.96 | 4.3% | 1.633 | 1.398 | 1.96 | 9.1% | 1.96 |  |  |  | CC(C)c1ncc([N+](=O)[O-])n1C [IPRONIDAZOLE] | 
 | 66.4% | 64.3% | -0.199 |  | 2.808 | 14.3% | 2.155 |  | 2.822 | 66.4% | 2.822 |  |  | -0.63 | Cc1ncc([N+](=O)[O-])n1CC(O)CO (centres undefined) | 
 | 64.9% | 56.8% | -0.11 | -0.03 | 2.754 | 32.6% | 2.513 |  | 2.81 | 60.6% | 2.782 |  |  |  | Cn1c([N+](=O)[O-])cnc1CO | 
